Among the data in PubChem BioAssay AID588485 (Southern Research Specialized Biocontainment Screening …, 2011) are IC50 and CPE inhibition values, retold here.

Several values for one entry are separate records, joined by “and”; a condition that tells them apart may be missing. Identical values can stand only once. Activity calls are given as the source filed them.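 How the source made its calls: active means CPE inhibition of 50% or more; inactive means the rest.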

Experiment [1] relates to HEp-2 RSV Long CPE inhibition, luminescence viability. Briefly: RSV cytopathic effect inhibition in HEp-2 cells, dose response, cell-based, synthesized compounds, set 14 (AID 588485). The method in brief: (§1)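 Incubation – 6 days at 37 °C · Assay system – RSV Long-infected HEp-2 cells · Technique – luminescence-based measurement of virus-induced cytopathic effect · Dosing – 8-point twofold dilution series, 0.39 to 50 µM final, 0.5% DMSO · Controls – uninfected cell-only wells and infected virus control wells · Replication – each dose tested in triplicate · Also added – RSV Long, MOI 0.45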

Assay in experiment [2]: as above
To be noted: HEp-2 RSV Long CPE inhibition, luminescence viability; at 50 µM (top of the series). The method in brief: as §1

By IC50 is commonly meant the concentration needed to halve the response being measured. Regarding `CN(C)c1ccc(Cn2c(=O)n(Cc3ccc(C(=O)NCC4COC4)cc3)c(=O)c3ccccc32)cc1`, the IC50 in experiment [1] is 1250 nM.

Turning to `COCCCNC(=O)c1ccc(Cn2c(=O)c3ccccc3n(Cc3ccc([N+](=O)[O-])cc3)c2=O)cc1`, in experiment [1], the IC50 is 460 nM. Still for that read-out and setting: to `CC(C)c1ccc(Cn2c(=O)n(Cc3ccc(C(=O)NCc4ccco4)cc3)c(=O)c3ccccc32)cc1` belongs 1350 nM. Regarding `O=C(O)c1ccc(Cn2c(=O)n(Cc3ccc(C(=O)NCC4COC4)cc3)c(=O)c3ccccc32)cc1`, in experiment [2], the CPE inhibition is 0.24% (inactive) and 0.09% (inactive).
